# Paper PMC7258337 (Nature metabolism, 2020)
# What was measured:
# [1] = serum peptide content by GLP-1R and GcgR cAMP bioassay; type: in vivo, mouse; details: 10 nmol/kg SC QD 7 d
# How it was run: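 On day 7 they got a final dose and serum was taken at 0, 2, 6 or 16 h (n=4/timepoint). Apparent serum peptide concentration was estimated from cAMP accumulation in CHO K1 cells stably expressing human GLP1R or GcgR, by potency comparison.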
# [2] = test system: non-cirrhotic, non-alcoholic steatohepatitis patients; details: cited from earlier work
# [3] = test system: C57BL/6J mice fed AMLN diet; assay: sub-chronic dosing in C57Bl/6J AMLN NASH model; type: in vivo, mouse; details: for weight loss from baseline: Cotadutide 10, Liraglutide 40 nmol/kg SC, OCA 70 μmol/kg PO, QD 6 weeks; for food intake within the first 4 days: same doses; for animals with reduced fibrosis / animals with reduced fibrosis (number of group): n=12; for mice in which NAS was reduced: vehicle controls 8%
# How it was run: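 Male C57BL/6J mice, about 6 weeks old, were fed AMLN diet for 29 weeks (chow controls) before dosing for 6 weeks, n=12/group. Dosing: peptides SC once daily just before lights off; OCA oral. Every mouse got both an SC vehicle (phosphate/propylene glycol/PS-80, pH 7.5) and an oral vehicle (0.5% CMC). Body weight was recorded daily. ipGTT on day 28 after 4 h fast (1.5 g/kg glucose). Terminal blood and liver collected on day 42.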
# [4] = test system: DIO GLP-1R knock-out (KO) mice; assay: two-week treatment of DIO GLP-1R KO mice; type: in vivo, mouse
# How it was run: (§1)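 Mice were made obese on diet for 8 weeks, then moved to 45% high-fat diet for 2 weeks. Body weight was tracked as % change, with cumulative food intake over days 1–4. Blood and tissues were taken 20 h after the final dose.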
# [5] = test system: C57BL6J diet-induced NASH model; assay: six-week treatment of NASH C57Bl6/J mice; type: in vivo, mouse
# [6] = test system: DIO C57Bl/6J Wild-type (WT) mice; assay: two-week treatment of DIO GLP-1R WT mice; type: in vivo, mouse
# How it was run: as §1
# [7] = test system: mouse primary hepatocytes; assay: mitophagosomes by live cell confocal microscopy; type: cell-based; details: 100 nM, 2h
# How it was run: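 Primary mouse hepatocytes were kept 1 h at 37°C/5% CO2, then 4 h in fresh isolation medium, then moved to serum-free low-glucose DMEM (10 mM lactate, 2 mM glutamine, 5 mM HEPES, 10 nM dexamethasone). Cells were used 18–24 h post-plating and given 100 nM test compound for 2 h. Live cells were stained with Mitotracker green plus Lysotracker deep red and imaged by confocal microscopy. Mitophagosomes were scored as Lysotracker puncta containing Mitotracker signal.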
# [8] = test system: primary mouse hepatocytes; assay: mitochondrial oxygen consumption; type: cell-based
# How it was run: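 Seahorse XFe96 run on primary mouse hepatocytes at 7500 cells/well, recovered overnight, then treated 4 h with 100 nM test compound. Assay medium: DMEM with 5 mM glucose, 4 mM L-glutamine, 2 mM pyruvate, pH 7.4; 30 min CO₂-free preincubation. Stress test used 1 μM oligomycin, 0.5 μM FCCP and 5 μM antimycin A. Basal and maximal OCR normalized to citrate synthase activity. n=3; substrate oxidation n=2.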
# [9] = test system: primary murine hepatocytes; assay: de novo lipogenesis, 3H-acetate lipid incorporation; type: cell-based, mouse; details: 100 nM; vs vehicle-treated controls
# How it was run: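 Primary murine hepatocytes treated ex vivo with test compound at 100 nM. De novo lipogenesis was measured as ³H-acetate incorporation into lipid: lipids were extracted, and ³H in the lower phase was counted by scintillation. Values are relative to vehicle-treated controls. n=3–6 per treatment, n=9 vehicle.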
# C57Bl/6J DIO male mice = assay: hyperglycemic clamp and stable isotope infusions in DIO C57Bl6J; type: in vivo, mouse
# How it was run: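 Twenty-week-old male C57Bl/6J DIO mice were kept on a shifted light cycle (lights on midnight to noon). Arterial and venous catheters were placed 5 days before a hyperglycemic clamp with […] glucose and water tracing.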
# [10] = test system: primary human hepatocytes from normal or NASH donors; assay: PPARGC1A mRNA in primary human hepatocytes; type: cell-based; details: 100 nM, 4 h; healthy and NASH donors
# How it was run: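 Primary hepatocytes from normal or NASH human donors, exposed to test compound at 100 nM for 4 h; PPARGC1A transcript measured. n=3 biologically independent samples per group.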
# [11] = test system: C57Bl/6J diet induced obese (DIO) male mice; assay: time course study in DIO C57Bl/6J mice, 7 days dosing; type: in vivo, mouse
# How it was run: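 On day 7 they were euthanized at time 0, or at 2, 6 or 16 h after a final dose (n=4/group/timepoint). Body weight was tracked as % change from baseline; blood glucose was measured.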
# ob/ob AMLN NASH mice = assay: sub-chronic dosing in ob/ob AMLN NASH model; type: in vivo, mouse
# [12] = test system: primary mouse hepatocytes; assay: mRNA levels in primary mouse hepatocytes; type: cell-based; details: 1, 10, 100 nM, 4h
# How it was run: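 Primary mouse hepatocytes were exposed to test compound at 1, 10 or 100 nM for 4 h, and G6pc, Pck1 and Ppargc1a mRNA were measured. For Ppargc1a, the 100 nM condition was also combined with PKA inhibitor H89 at 10 μM. For G6pc and Pck1, it was combined with H89 at 2.5, 5 or 10 μM. n=3 biologically independent samples; one-way ANOVA with Dunnett post-hoc.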
compound,measurement,setting,value
"CCCCCCCCCCCCCCCC(=O)N[C@@H](CCC(=O)NCCCC[C@H](NC(=O)[C@H](C)NC(=O)[C@H](C)NC(=O)[C@H](CCC(N)=O)NC(=O)CNC(=O)[C@H](CCC(=O)O)NC(=O)[C@H](CC(C)C)NC(=O)[C@H](Cc1ccc(O)cc1)NC(=O)[C@H](CO)NC(=O)[C@H](CO)NC(=O)[C@@H](NC(=O)[C@H](CC(=O)O)NC(=O)[C@H](CO)NC(=O)[C@@H](NC(=O)[C@H](Cc1ccccc1)NC(=O)[C@@H](NC(=O)CNC(=O)[C@H](CCC(=O)O)NC(=O)[C@H](C)NC(=O)[C@@H](N)Cc1cnc[nH]1)[C@@H](C)O)[C@@H](C)O)C(C)C)C(=O)N[C@@H](CCC(=O)O)C(=O)N[C@@H](Cc1ccccc1)C(=O)N[C@H](C(=O)N[C@@H](C)C(=O)N[C@@H](Cc1c[nH]c2ccccc12)C(=O)N[C@@H](CC(C)C)C(=O)N[C@H](C(=O)N[C@@H](CCCNC(=N)N)C(=O)NCC(=O)N[C@@H](CCCNC(=N)N)C(=O)NCC(=O)O)C(C)C)[C@@H](C)CC)C(=O)O [Liraglutide, reference compound]","pharmacokinetics compared with Cotadutide, in words",[1],longer bioavailability
"CC[C@H]1[C@@H](O)[C@@H]2[C@H](CC[C@]3(C)[C@@H]([C@H](C)CCC(=O)O)CC[C@@H]23)[C@@]2(C)CC[C@@H](O)C[C@@H]12 [OCA, Obeticholic acid, reference compound]",patients with a reduction in NAS,[2]; placebo 12%,20%
same,patients with reduction in fibrosis stage,[2]; placebo 17%,35%
same,weight loss from baseline,[3],~ 3%
same,plasma insulin at 15 min during the GTT,[3]; after 4 weeks of dosing,no effect
same,food intake within the first 4 days,[3],no effect
same,animals with reduced fibrosis,[3]; terminal vs pre-study biopsy,8.3%
same,animals with reduced fibrosis (number of group),[3]; terminal vs pre-study biopsy,1/12
same,liver mass,"[3]; terminal, vs vehicle",only reducing liver mass
same,mice in which NAS was reduced,[3],75%
same,"steatosis and inflammation scores and overall NAS, responders",[3]; vs vehicle,significantly more animals with lower steatosis and inflammation scores and overall NAS
Cotadutide,body weight,[4]; 10 nmol/kg SC QD 14 d (Liraglutide+g1437 5+5 nmol/kg),not observed
same,food intake,[4]; first 4 days of dosing,but not in KO mice
same,body weight,[5]; 10 nmol/kg SC QD 42 d,"reduced body weight similarly to Liraglutide+g1437, but more than either Liraglutide or g1437 alone"
same,glucose excursion in pyruvate tolerance test,"[5]; day 14, pyruvate 2g/kg",lower glucose excursion
same,plasma alanine aminotransferase (ALT),[5]; end of study,significantly reduced
same,hepatic glycogen,[5]; terminal,elevated only with Cotadutide treatment
same,liver triglycerides,[5]; terminal,reduced
same,fasted insulin,"[5]; vs vehicle, Liraglutide and Liraglutide+g1437",lower
same,body weight,"[6]; 10 nmol/kg SC QD 14 d (Liraglutide+g1437 5+5 nmol/kg), vs vehicle",significantly reduced
same,liver lipid content,"[6]; 10 nmol/kg SC QD 14 d, terminal",to a greater degree than Liraglutide alone
same,food intake,"[6]; 10 nmol/kg SC QD, first 4 days of dosing",significantly reduced
same,fasting glucose,"[6]; 10 nmol/kg SC QD, vs vehicle",lowered
same,mitochondrial number,[7],without altering mitochondrial number
same,mitophagosomes (mitochondria within lysosomes),[7]; vs vehicle,Increased number
same,fuel preference,[8]; ex vivo treatment,no effect
same,basal and maximal respiration rates,"[8]; healthy mouse primary hepatocytes, 100 nM, 4h",increased basal and maximal respiration rates
same,basal and maximal respiratory rates (OCR),"[8]; hepatocytes from ob/ob NASH mice, 100 nM, 4h ex vivo",restored
same,de novo lipid synthesis,[9],reduce de novo lipid synthesis
same,de novo lipogenesis during the clamp (palmitate and glyceride synthesis),C57Bl/6J DIO male mice; 10 nmol/kg SC QD 7 d,reduced
same,glycogen synthesis stimulated by hyperglycemia,C57Bl/6J DIO male mice; 10 nmol/kg SC QD 7 d,intact
same,hepatic (endogenous) glucose production during hyperglycemia,C57Bl/6J DIO male mice; 10 nmol/kg SC QD 7 d,suppressed
same,core hepatic glycogen,"C57Bl/6J DIO male mice; 10 nmol/kg SC QD 7 d, fasted",lower core glycogen levels
same,basal glucose production,"C57Bl/6J DIO male mice; fasted, basal state",increased basal glucose production
same,weight loss from baseline,[3],~ 8%
same,glucose tolerance (ipGTT),[3]; after 4 weeks of dosing,significantly improved by Cotadutide more so than Liraglutide or OCA
same,plasma insulin at 15 min during the GTT,[3]; after 4 weeks of dosing,increased
same,food intake within the first 4 days,[3],reduced food intake
same,hepatic glycogen,[3]; terminal,increase in hepatic glycogen
same,animals with worsened fibrosis,[3]; terminal vs pre-study biopsy,no animals had worsened fibrosis
same,animals with reduced fibrosis,[3]; terminal vs pre-study biopsy,25%
same,animals with reduced fibrosis (number of group),[3]; terminal vs pre-study biopsy,3/12
same,liver mass,"[3]; terminal, vs vehicle",unchanged liver mass
same,plasma ALT,"[3]; terminal, vs vehicle",reduced ALT levels
same,mice in which NAS was reduced,[3],83%
same,"steatosis and inflammation scores and overall NAS, responders",[3]; vs vehicle,significantly more animals with lower steatosis and inflammation scores and overall NAS
same,serum concentration at 16h,[1],undetectable
same,time of highest serum concentration,"[1]; sampled 0, 2, 6, 16 h after final dose",highest at 2h and 6h
same,PPARGC1A transcript levels,[10],significantly increased
same,liver glycogen,[11]; 0-16 h after final dose,rapidly depleted by 6h post Cotadutide but rebounded to normal at 16h
same,body weight,"[11]; 10 nmol/kg SC QD 7 d, vs vehicle",significant weight loss
same,blood glucose,"[11]; smaller study vehicle vs Cotadutide, 2h and 6h post dose",significantly lowered
same,weight loss from baseline,"ob/ob AMLN NASH mice; Cotadutide 30 nmol/kg, Liraglutide 40 nmol/kg SC QD 6 weeks",7-8%
same,plasma C3M and P4NP7S,ob/ob AMLN NASH mice; ELISA,only reduced in Cotadutide-treated mice
same,"resolution of fibrosis, mice",ob/ob AMLN NASH mice; n=7,resolved in all but one
same,lowering of collagen staining (Col1a1),ob/ob AMLN NASH mice; not statistically significant,~ 17%
same,"hepatic transcript levels of Col1a1, Col3a1, Timp1, Ccl2, and Cd68",ob/ob AMLN NASH mice; relative to AMLN vehicle,significantly reduced
same,"hepatic transcript levels of Mmp9, Il-1b and Tnf",ob/ob AMLN NASH mice; relative to AMLN vehicle,uniquely reducing
same,CD68 scoring (immune cell infiltration),ob/ob AMLN NASH mice; terminal,only reduced by Cotadutide treatment
same,NAS,ob/ob AMLN NASH mice; terminal,reduced
same,fibrosis stage,ob/ob AMLN NASH mice; terminal,improved only by Cotadutide treatment
same,hepatic lipid content,ob/ob AMLN NASH mice; terminal,more significant reduction in hepatic lipid content compared to Liraglutide and diet-switch
same,liver mass,ob/ob AMLN NASH mice; terminal,similarly reduced
same,"liver αSMA, PSR and hydroxyproline",ob/ob AMLN NASH mice; terminal,lowered
same,plasma ALT,ob/ob AMLN NASH mice; terminal,lowered
same,hepatic Ppargc1a mRNA,"ob/ob AMLN NASH mice; terminal, about 16h post last dose",restored mRNA levels to those of LFD control
same,hepatic DAGs and ceramides,ob/ob AMLN NASH mice; vs vehicle,only Cotadutide additionally reduced DAGs and ceramides
same,G6pc and Pck1 mRNA,[12],induced
same,Ppargc1a mRNA,[12],equally increased
